An excerpt weighted towards active compounds, which were near 2.3% of everything screened.
GalR3 antag – antagonists of human GalR3. O60755. HEK293 GalR3-CNG cAMP membrane potential fluorescence; galR3 body fused to GalR1 C-terminus. inhibition, % at 3 µM. hit rate 0.44% among 360,000;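 active means inhibition above the screen-wide average plus 3 SD, cut at about 13% in these data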;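 further: forskolin and galanin both at EC90 stimulate the cells; cAMP rise reported by CNG channel membrane potential dye signal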
CHT PAM – allosterically activates the human high affinity choline transporter; Q9GZV3; hit rate 0.49% among 310,000; B-score at 10 µM; CHT-expressing cells, membrane potential dye, choline EC20; stronger effect = higher value; LV-AA mutant CHT in HEK293 cells;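 active means initial fluorescence not abnormally high and integrated response B-score, plate-corrected, over 3 SD above library mean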
Target sequence (Q9GZV3 whole entry, looked up): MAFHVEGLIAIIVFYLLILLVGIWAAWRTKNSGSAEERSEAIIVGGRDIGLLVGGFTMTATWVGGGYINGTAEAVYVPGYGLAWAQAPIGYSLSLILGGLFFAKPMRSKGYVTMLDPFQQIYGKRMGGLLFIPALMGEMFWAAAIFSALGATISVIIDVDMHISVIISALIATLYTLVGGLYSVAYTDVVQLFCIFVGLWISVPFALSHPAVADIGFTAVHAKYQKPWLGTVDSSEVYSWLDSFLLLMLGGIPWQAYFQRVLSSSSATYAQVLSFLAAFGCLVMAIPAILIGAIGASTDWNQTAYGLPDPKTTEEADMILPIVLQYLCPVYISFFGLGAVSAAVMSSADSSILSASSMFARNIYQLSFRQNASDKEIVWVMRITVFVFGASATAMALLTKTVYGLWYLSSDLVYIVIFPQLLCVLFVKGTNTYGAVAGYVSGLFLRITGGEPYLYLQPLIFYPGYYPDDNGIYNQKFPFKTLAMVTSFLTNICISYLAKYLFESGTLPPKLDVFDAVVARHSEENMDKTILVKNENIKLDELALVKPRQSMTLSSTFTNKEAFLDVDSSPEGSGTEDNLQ
NR2E3 ag-1 – human photoreceptor-specific nuclear receptor agonism. Q9Y5X4. CHO-S Gal4-NCOR/VP16-NR2E3 two-hybrid, luciferase. inhibition of corepressor binding, % at 3.98 µM. hit rate 0.35% among 360,000;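 active means inhibition above the mean of all tested compounds plus 3 SD, cut at about 70% in these data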;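 further: higher means lower luciferase signal from less NR2E3 corepressor binding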
NR2F2 inh – inhibitors of human COUP-TFII (NR2F2); P24468; HEK293T NGFI-A luciferase reporter, luminescence; inhibition, % at 8.6 µM; hit rate 0.7% among 370,000; AID 686940;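 active means inhibition above a per-plate cutoff, mean inhibition of test wells between control levels plus 3 SD, cut at about 38% in these data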;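 further: cells cotransfected with COUP-TFII expression vector driving the NGFI-A reporter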
NR2E3 ag-2 – agonists of human nuclear receptor NR2E3; Q9Y5X4; GST-NR2E3/biotin-RetCOR TR-FRET, 1536-well; inhibition of corepressor binding, % at 4.78 µM; hit rate 0.12% among 320,000;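 active means percent inhibition above the cutoff of mean plus 3 SD of all tested compounds, set per screening campaign, cut at about 20% in these data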
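system = GST-tagged NR2E3 plus biotinylated RetCOR corepressor | input = 1.35 nM GST-NR2E3 | also added = 7 nM biotin-RetCOR | schedule = 5 h incubation at 4 °C | measured by = TR-FRET with europium anti-GST and streptavidin-D2, 340 nm excitation | read-out = percent loss of FRET ratio relative to control wells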
CHT block – inhibits the human high affinity choline transporter; Q9GZV3; CHT-expressing cells, membrane potential dye, choline response; stronger effect = lower value; B-score at 10 µM; hit rate 0.86% among 310,000; AID 488975;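 active means B-score over 3 SD under the library average, and starting fluorescence ratio not unusually high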;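 further: choline stimulus applied at its EC90 after an EC20 pre-addition; B-score computed on integrated fluorescence ratio after choline addition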
CHT block conf – human CHT inhibition, confirmatory screen | shares compounds with CHT block | CHT activity remaining % of control (stronger effect = lower value), % at 10 µM | hit rate 70% among 2,400 | AID 493221 | CHT-expressing cells, choline membrane potential dye; LV-to-AA substituted CHT, HEK293 cells;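 active means choline transporter activity left, mean of duplicates at 10 µM, below buffer-only control mean minus 3 SD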;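 further: depolarization triggered by choline at its EC90 following an EC20 pre-addition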
HEK293 MPD ctr – counter-screen for CHT inhibitors: effect in parental HEK293 cells; membrane potential ratio readout (active if shifted either direction beyond buffer ±3SD; no single direction) at 10 µM; membrane potential dye, choline response; active = decrease or increase beyond buffer ±3SD; hit rate 4% among 2,400; shares compounds with CHT block;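 further: parental cells lack the transporter so any hit is non-specific; ratio is peak minus trough fluorescence over baseline after EC90 choline challenge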
Hits are given with their value; n = inactive; x = no result given.

SMILES	GalR3 antag	CHT PAM	NR2E3 ag-1	NR2F2 inh	NR2E3 ag-2	CHT block	CHT block conf	HEK293 MPD ctr
CCc1cc(=O)oc2cc(C)cc(OCC(=O)NCCCn3ccnc3)c12	n	n	n	n	n	n	x	x
COc1ccc(CCN(Cc2cccs2)S(=O)(=O)c2ccc(C)c(C)c2)cc1OC	x	x	x	n	x	x	x	x
CC(NC(=O)c1cccc(S(=O)(=O)N2CCN(C)CC2)c1)C1CC2CCC1C2 (stereo not given)	n	n	n	n	n	-5.4	23%	n
Cc1ccc(-n2c(C)cc(C(=O)COC(=O)C3=NNC(=O)CC3)c2C)cc1	n	n	n	n	n	-6.49	17.6%	-11.7
Cc1ccc(NC(=O)CSc2n[nH]c(=O)n2C2CC2)cc1S(=O)(=O)N1CCOCC1	n	n	n	n	n	-6.75	n	n
CCc1cc(C(=O)Cc2ccc(F)cc2)c(O)cc1O	n	n	n	n	n	-5.6	42.8%	n
CC(C)CN1CCNC(=O)C1CC(=O)NCCc1ccc(C(F)(F)F)cc1 (stereo not given)	n	n	n	n	n	-4.95	n	n
CN(C)CCCn1c(=O)n(CCc2ccccc2)c(=O)c2c3c(sc21)CCCCC3	n	n	n	n	n	-7.8	31%	n
CCn1cc(/C=C(\NC(=O)c2ccccc2F)C(=O)NCCCn2ccnc2)c2ccccc21	n	n	n	n	n	-7.2	28%	n
CCC(C)Nc1nc2c(c(=O)[nH]c(=O)n2C)n1CCC(C)C (stereo not given)	n	n	n	n	n	-8.35	n	n
CCN(C(=O)COC(=O)c1ccc(Sc2ncn[nH]2)c([N+](=O)[O-])c1)c1ccccc1	x	x	x	n	x	x	x	x
CCN(CC)c1ccc(C=Nn2c(-c3ccc(F)cc3)n[nH]c2=S)c(O)c1	x	x	x	n	x	x	x	x
O=C(CCl)NC1CCCCN(Cc2ccc(OC(F)(F)F)cc2)C1=O (stereo not given)	x	x	x	n	x	x	x	x
COc1ccc(OCc2cccc(C(=O)Nn3cc([N+](=O)[O-])cn3)c2)cc1	n	n	n	n	n	-7.06	69.0%	n
CC(/C=C1\SC(=S)N(CCCC(=O)Nc2ccc(C(=O)O)cc2)C1=O)=C\c1ccccc1	n	n	n	n	n	n	x	x
O=C(Cn1c(=O)n(CCCCC(=O)NC2CCCC2)c(=O)c2ccccc21)NCCC1=CCCCC1	n	n	n	n	n	-6.95	n	n
CCOC(=O)c1c(C)n(C)c2ccc(O)c(CN3CCC(C)CC3)c12	x	n	n	x	n	-13.7	20.0%	4.2
O=C(O)CC1=C(Nc2ccccc2)C(=O)N(c2ccccc2)C1c1ccc(F)cc1 (stereo not given)	n	n	n	n	n	-6.4	31.5%	n
Cc1ccnc(NS(=O)(=O)c2ccc(NC(=O)c3ccc(Cl)cc3[N+](=O)[O-])cc2)n1	n	n	n	n	x	-5.5	51%	n
COc1cccc(/C=C2\SC(=S)N(CCC(=O)N3CCCCC3CCO)C2=O)c1 (stereo not given)	n	n	n	n	n	n	x	x
Cc1[nH]n(-c2ccccc2)c(=O)c1N=Nc1ccc2c(c1)OCCO2	n	n	n	n	n	n	x	x
Cc1ccccc1Cn1cc(CN2[C@H](CC(C)C)COc3cc(Br)ccc3S2(=O)=O)nn1	x	x	x	n	x	x	x	x
CCCc1cc(=O)oc2c3c(cc(OCC(=O)NCCCn4ccnc4)c12)OC(C)(C)CC3	n	n	n	n	n	n	x	x
Cc1nnc(SCC(=O)c2ccccc2)n1Cc1ccccc1	n	n	n	n	n	-5.3	47%	-8.6
O=C1CC2(CCN(C(=O)c3ccccc3Br)CC2)Oc2ccccc21	n	n	n	n	n	n	x	x
COc1cccc(N2CCN(C(=O)CC(C)(C)CC3=NS(=O)(=O)c4ccccc4N3)CC2)c1	n	n	n	n	n	-5.5	n	n
CC(C)(C)OC(=O)N[C@@H](Cc1ccccc1)c1nnc(SCC(=O)O)o1	n	n	n	n	n	n	x	x
COC(=O)CN1CCN(C(c2ccccc2)c2ccccc2)CC1	n	n	n	n	n	n	x	x
COc1ccc(C(=O)NNC(=S)NC(=O)c2cccs2)cc1	n	n	n	n	n	n	x	x

Assay outcomes (PubChem)
